ChEMBL document CHEMBL1133995, “Synthesis and P2Y receptor activity of a series of uridine dinucleoside 5'-polyphosphates” (Bioorg Med Chem Lett, 2001)

How the values were obtained:
Type in all cases: functional, cell-based
P2Y purinoceptor 2 [1] = target: T1, P2Y purinoceptor 2 (Homo sapiens, UniProt P41231); experiment: Agonist activity evaluated as change in the level of cytosolic calcium in 1321N astrocytoma cells infected with a retrovirus encoding the human P2Y2 receptor
P2Y purinoceptor 1 = P2Y purinoceptor 1 (Homo sapiens, UniProt P47900); experiment: Agonist activity evaluated as change in the level of cytosolic calcium in 1321N astrocytoma cells infected with a retrovirus encoding the human P2Y1 receptor at 100 uM; IA is inactive
Chain of P2Y purinoceptor 1 (P47900 whole entry): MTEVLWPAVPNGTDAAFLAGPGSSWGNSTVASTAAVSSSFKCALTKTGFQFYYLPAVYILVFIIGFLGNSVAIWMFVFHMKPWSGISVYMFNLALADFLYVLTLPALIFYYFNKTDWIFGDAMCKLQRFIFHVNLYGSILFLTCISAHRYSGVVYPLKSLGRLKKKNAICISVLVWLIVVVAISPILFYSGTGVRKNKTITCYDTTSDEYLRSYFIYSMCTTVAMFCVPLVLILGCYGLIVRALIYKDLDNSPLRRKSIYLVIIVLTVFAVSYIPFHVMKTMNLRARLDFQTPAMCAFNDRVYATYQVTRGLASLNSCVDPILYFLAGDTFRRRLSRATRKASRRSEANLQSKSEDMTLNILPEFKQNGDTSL

P2Y purinoceptor 4 [2] = target: T2, P2Y purinoceptor 4 (Homo sapiens, UniProt P51582); experiment: Agonist activity evaluated as change in the level of cytosolic calcium in 1321N astrocytoma cells infected with a retrovirus encoding the human P2Y4 receptor
T2 sequence (P51582 whole entry): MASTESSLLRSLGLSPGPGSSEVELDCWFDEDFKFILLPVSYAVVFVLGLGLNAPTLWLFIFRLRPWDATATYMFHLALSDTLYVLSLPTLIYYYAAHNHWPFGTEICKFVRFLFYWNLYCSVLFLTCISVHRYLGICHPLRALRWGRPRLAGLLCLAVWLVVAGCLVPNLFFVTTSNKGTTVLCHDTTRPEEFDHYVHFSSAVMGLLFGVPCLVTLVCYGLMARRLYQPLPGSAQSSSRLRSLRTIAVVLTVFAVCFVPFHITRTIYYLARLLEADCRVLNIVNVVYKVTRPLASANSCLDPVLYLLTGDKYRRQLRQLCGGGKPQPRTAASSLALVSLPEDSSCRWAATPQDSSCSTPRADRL

P2Y purinoceptor 6 = P2Y purinoceptor 6 (Homo sapiens, UniProt Q15077); experiment: Agonist activity evaluated as change in the level of cytosolic calcium in 1321N astrocytoma cells infected with a retrovirus encoding the human P2Y6 receptor
Chain of P2Y purinoceptor 6 (Q15077 whole entry): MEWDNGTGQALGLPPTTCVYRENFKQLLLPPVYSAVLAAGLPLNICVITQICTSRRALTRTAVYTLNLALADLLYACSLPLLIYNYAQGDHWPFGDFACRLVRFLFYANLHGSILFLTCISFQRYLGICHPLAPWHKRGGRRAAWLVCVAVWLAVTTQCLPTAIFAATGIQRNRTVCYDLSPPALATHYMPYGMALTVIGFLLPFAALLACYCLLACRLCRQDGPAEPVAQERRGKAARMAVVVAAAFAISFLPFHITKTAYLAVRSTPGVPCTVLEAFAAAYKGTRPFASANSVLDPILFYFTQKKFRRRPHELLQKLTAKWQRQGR
Procedure, shortened: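 Cells grown to confluence, then loaded with Fluo-3 AM (2.5 μM final) for 60 min at 25 °C in buffer (mM: KCl 10.0, NaCl 118, CaCl2 2.5, MgCl2 1.0, HEPES 20, glucose 10; pH 7.4). Dye washed off. Activation read as change in fluorescence intensity on FLIPR (cytosolic calcium mobilization). Agonist potency given as EC50.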

P2Y purinoceptor 4 [3] = target: T2, P2Y purinoceptor 4; experiment: Agonist activity evaluated as change in the level of cytosolic calcium in 1321N astrocytoma cells infected with a retrovirus encoding the human P2Y4 receptor at 100 uM; IA is inactive
P2Y purinoceptor 2 [4] = target: T1, P2Y purinoceptor 2; experiment: Agonist activity evaluated as change in the level of cytosolic calcium in 1321N astrocytoma cells infected with a retrovirus encoding the human P2Y2 receptor at 100 uM; IA is inactive

T1 sequence (P41231 whole entry): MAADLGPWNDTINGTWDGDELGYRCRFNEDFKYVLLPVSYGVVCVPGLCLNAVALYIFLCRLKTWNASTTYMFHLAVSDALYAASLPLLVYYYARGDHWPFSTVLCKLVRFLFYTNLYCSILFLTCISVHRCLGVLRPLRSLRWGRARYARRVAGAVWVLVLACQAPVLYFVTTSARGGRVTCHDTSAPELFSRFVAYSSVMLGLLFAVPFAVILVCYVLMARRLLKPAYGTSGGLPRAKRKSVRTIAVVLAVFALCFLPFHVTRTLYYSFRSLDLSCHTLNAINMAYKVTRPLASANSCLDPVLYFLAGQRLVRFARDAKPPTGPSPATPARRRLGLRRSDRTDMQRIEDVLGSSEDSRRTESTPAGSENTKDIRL

Compound	EC50 (P2Y purinoceptor 2 [1]) [µM]	EC50 (P2Y purinoceptor 1)	EC50 (P2Y purinoceptor 4 [2]) [µM]	EC50 (P2Y purinoceptor 6) [µM]	EC50 (P2Y purinoceptor 4 [3])	EC50 (P2Y purinoceptor 2 [4])
O=c1ccn([C@@H]2O[C@H](COP(=O)(O)OP(=O)(O)OP(=O)(O)O)[C@@H](O)[C@H]2O)c(=O)[nH]1 [URIDINE TRIPHOSPHATE]	0.03	Not Active	0.1	> 10		
O=c1ccn([C@@H]2O[C@H](COP(=O)(O)OP(=O)(O)OP(=O)(O)OC[C@@H]3O[C@H](n4ccc(=O)[nH]c4=O)[C@@H](O)[C@H]3O)[C@@H](O)[C@H]2O)c(=O)[nH]1	22	Not Active	> 100	0.2		
O=c1ccn([C@@H]2O[C@H](COP(=O)(O)OP(=O)(O)OP(=O)(O)OP(=O)(O)OP(=O)(O)OP(=O)(O)OP(=O)(O)OC[C@@H]3O[C@H](n4ccc(=O)[nH]c4=O)[C@@H](O)[C@H]3O)[C@@H](O)[C@H]2O)c(=O)[nH]1	8.4	Not Active	> 30	> 100		
O=c1ccn([C@@H]2O[C@H](COP(=O)(O)OP(=O)(O)OP(=O)(O)OP(=O)(O)OP(=O)(O)OP(=O)(O)OC[C@@H]3O[C@H](n4ccc(=O)[nH]c4=O)[C@@H](O)[C@H]3O)[C@@H](O)[C@H]2O)c(=O)[nH]1	9.8	Not Active	> 30	> 30		
O=c1ccn([C@@H]2O[C@H](COP(=O)(O)OP(=O)(O)OP(=O)(O)OP(=O)(O)OC[C@@H]3O[C@H](n4ccc(=O)[nH]c4=O)[C@@H](O)[C@H]3O)[C@@H](O)[C@H]2O)c(=O)[nH]1		Not Active	0.4	20		
O=c1ccn([C@@H]2O[C@H](COP(=O)(O)OP(=O)(O)OP(=O)(O)OP(=O)(O)OP(=O)(O)OC[C@@H]3O[C@H](n4ccc(=O)[nH]c4=O)[C@@H](O)[C@H]3O)[C@@H](O)[C@H]2O)c(=O)[nH]1	5.6	Not Active	> 20	> 30		
O=c1ccn([C@@H]2O[C@H](COP(=O)(O)OP(=O)(O)OC[C@@H]3O[C@H](n4ccc(=O)[nH]c4=O)[C@@H](O)[C@H]3O)[C@@H](O)[C@H]2O)c(=O)[nH]1		Not Active		> 30	Not Active	Not Active
O=c1ccn([C@@H]2O[C@H](COP(=O)(O)OP(=O)(O)O)[C@@H](O)[C@H]2O)c(=O)[nH]1 [URIDINE_DIPHOSPHATE]	> 10	Not Active		0.1	Not Active	
